This note sets out measurements from ChEMBL document CHEMBL4819098, “Novel 1,2,4-triazine-quinoline hybrids: The privileged scaffolds as potent multi-target inhibitors of LPS-induced inflammatory response via dual COX-2 and 15-LOX inhibition” (Eur J Med Chem, 2021).

Structures are written as SMILES.

The nature of series [1]: Inhibition of soybean 15-LOX. Also on record: species or system Glycine max. The procedure, abridged: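 Soybean 15-LOX run with a lipoxygenase inhibitor screening kit according to the manufacturer's instructions. IC50 values reported.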
In series [2] the target is T1, Prostaglandin G/H synthase 2 (Homo sapiens, UniProt P35354).
T1 sequence (P35354 whole entry): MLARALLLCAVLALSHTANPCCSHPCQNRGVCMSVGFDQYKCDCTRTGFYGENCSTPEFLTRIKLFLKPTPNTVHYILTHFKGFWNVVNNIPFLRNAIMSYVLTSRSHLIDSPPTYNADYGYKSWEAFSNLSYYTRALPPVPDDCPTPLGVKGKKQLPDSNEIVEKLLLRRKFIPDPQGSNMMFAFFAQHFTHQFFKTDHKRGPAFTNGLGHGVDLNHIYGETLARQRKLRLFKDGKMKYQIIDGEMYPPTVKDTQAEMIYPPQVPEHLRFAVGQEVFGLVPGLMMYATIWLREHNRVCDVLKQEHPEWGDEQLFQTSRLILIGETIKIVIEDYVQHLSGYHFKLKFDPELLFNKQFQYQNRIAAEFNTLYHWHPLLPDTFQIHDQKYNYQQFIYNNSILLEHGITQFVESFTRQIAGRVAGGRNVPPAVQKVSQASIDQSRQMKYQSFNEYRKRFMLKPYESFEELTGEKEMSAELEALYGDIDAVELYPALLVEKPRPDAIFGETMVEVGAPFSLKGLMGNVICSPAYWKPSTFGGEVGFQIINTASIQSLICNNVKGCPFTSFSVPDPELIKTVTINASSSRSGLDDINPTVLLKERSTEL
Put plainly: Inhibition of human recombinant COX-2. The procedure, abridged:
(§1)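 Enzyme kit assay with ovine COX-1 and human recombinant COX-2. IC50 determined from three replicates. Selectivity index taken as IC50(COX-1)/IC50(COX-2).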

Series [3] addresses T2, Prostaglandin G/H synthase 1 (Ovis aries, UniProt P05979).
T2 sequence (P05979 whole entry): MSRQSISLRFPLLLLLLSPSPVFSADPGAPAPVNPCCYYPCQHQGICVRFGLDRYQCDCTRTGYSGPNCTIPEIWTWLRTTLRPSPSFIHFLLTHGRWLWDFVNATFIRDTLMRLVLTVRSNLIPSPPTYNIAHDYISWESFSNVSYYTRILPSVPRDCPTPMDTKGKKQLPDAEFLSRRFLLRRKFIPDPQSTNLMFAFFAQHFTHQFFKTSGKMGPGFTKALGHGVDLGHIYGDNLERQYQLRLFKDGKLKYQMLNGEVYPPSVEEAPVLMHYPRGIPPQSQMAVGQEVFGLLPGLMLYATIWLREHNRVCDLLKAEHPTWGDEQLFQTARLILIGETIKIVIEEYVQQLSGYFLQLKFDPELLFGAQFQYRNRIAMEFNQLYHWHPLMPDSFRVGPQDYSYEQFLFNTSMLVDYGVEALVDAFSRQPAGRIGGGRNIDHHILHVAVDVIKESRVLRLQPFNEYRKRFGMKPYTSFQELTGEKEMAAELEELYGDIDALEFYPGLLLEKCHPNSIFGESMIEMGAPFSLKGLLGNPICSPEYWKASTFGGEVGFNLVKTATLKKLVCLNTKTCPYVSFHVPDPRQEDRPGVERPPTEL
Briefly: Inhibition of ovine COX-1. The method, boiled down: as §1

Series [4] deals with T2, Prostaglandin G/H synthase 1. Put plainly: Inhibition of ovine COX-1 using arachidonic acid as substrate preincubated with enzyme for 20 mins followed by incubation with substrate for 2 mins by ADPH based fluorometric analysis.
Series [5] deals with T1, Prostaglandin G/H synthase 2. Put plainly: Inhibition of human recombinant COX-2 using arachidonic acid as substrate preincubated with enzyme for 20 mins followed by incubation with substrate for 2 mins by ADPH based fluorometric analysis.
The target in series [6] is T3, Prostaglandin G/H synthase 2 (Ovis aries, UniProt P79208).
T3 sequence (P79208 whole entry): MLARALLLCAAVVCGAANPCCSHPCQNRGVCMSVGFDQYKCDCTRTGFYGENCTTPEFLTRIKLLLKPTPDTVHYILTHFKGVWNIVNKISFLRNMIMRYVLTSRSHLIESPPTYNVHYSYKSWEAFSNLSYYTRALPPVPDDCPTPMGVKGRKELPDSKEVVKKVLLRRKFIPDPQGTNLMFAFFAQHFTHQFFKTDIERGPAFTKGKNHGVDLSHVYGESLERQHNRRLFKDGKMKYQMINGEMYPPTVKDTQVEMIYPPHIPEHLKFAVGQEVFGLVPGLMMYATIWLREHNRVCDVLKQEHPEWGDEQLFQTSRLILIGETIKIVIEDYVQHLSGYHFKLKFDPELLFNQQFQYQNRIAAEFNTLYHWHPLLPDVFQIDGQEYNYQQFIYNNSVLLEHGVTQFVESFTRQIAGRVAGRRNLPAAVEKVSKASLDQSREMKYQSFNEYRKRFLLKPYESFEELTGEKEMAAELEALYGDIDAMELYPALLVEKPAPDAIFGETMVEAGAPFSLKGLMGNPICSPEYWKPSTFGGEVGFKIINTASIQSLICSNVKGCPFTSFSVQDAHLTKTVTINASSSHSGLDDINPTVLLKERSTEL
Briefly: Inhibition of ovine COX-2 using arachidonic acid as substrate preincubated with enzyme for 5 mins followed by incubation with substrate for 5 mins by colorimetric analysis.

A short description of series [7]: Inhibition of soybean 5-LOX. On the set-up: species or system Glycine max.
Series [8] addresses T2, Prostaglandin G/H synthase 1. Put plainly: Inhibition of ovine COX-1 using arachidonic acid as substrate preincubated with enzyme for 5 mins followed by incubation with substrate for 5 mins by colorimetric analysis.
For series [9], the system named is RAW264.7. Briefly: Antioxidant activity in mouse RAW264.7 cells assessed as inhibition of LPS-induced intracellular ROS production preincubated for 2 hrs followed by LPS stimulation and measured after 20 hrs by DCFH-DA staining based fluorescence analysis. The series is classed as functional, cell-based.
The test system of series [10] is RAW264.7. Put plainly: Potency index, ratio of celecoxib IC50 to test compound IC50 for inhibition of LPS-induced 15(S)-HETE production in mouse RAW264.7 cells preincubated for 2 hrs followed by LPS stimulation and measured after 20 hrs by ELISA. The series is classed as functional. The conditions noted are these: time 22 hrs. (In general: In an ELISA, binding on a coated surface is turned into a signal by an enzyme label.)

In series [11] the target is T4, Prostaglandin G/H synthase 2 (Homo sapiens) (UniProt P35354).
T4 sequence (whole entry): T1 sequence (P35354 whole entry)
Put plainly: Potency index, ratio of diclofenac sodium IC50 to test compound IC50 for human recombinant COX-2 using arachidonic acid as substrate preincubated with enzyme for 5 mins followed by substrate addition by colorimetric analysis.

Series [12] concerns RAW264.7. Put plainly: Inhibition of LPS-induced 15(S)-HETE production in mouse RAW264.7 cells preincubated for 2 hrs followed by LPS stimulation and measured after 20 hrs by ELISA. In kind it is functional, cell-based.
For series [13], the system named is RAW264.7. Briefly: Cytotoxicity against mouse RAW264.7 cells assessed as reduction in cell viability by MTS assay. In kind it is cell-based. The method, boiled down: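 RAW 264.7 macrophage viability at the tested concentrations measured by MTS assay.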
On the technique in general: Tetrazolium assays rely on reduction of a dye to a coloured formazan, in cell work by metabolically active cells.

Series [14] concerns RAW264.7. Put plainly: Inhibition of LPS-induced IL-6 production in mouse RAW264.7 cells preincubated for 2 hrs followed by LPS stimulation and measured after 20 hrs by ELISA. The series is classed as functional, cell-based.
In series [15] the test system is RAW264.7. Briefly: Potency index, ratio of diclofenac sodium IC50 to test compound IC50 for inhibition of LPS-induced IL-6 production in mouse RAW264.7 cells preincubated for 2 hrs followed by LPS stimulation and measured after 20 hrs by ELISA. In kind it is functional. The conditions noted are these: time 22 hrs.
In series [16] the target is T2, Prostaglandin G/H synthase 1. Briefly: Inhibition of ovine COX-1 using arachidonic acid as substrate preincubated with enzyme for 5 mins followed by substrate addition by colorimetric analysis.
Series [17] in a line: Selectivity index, ratio of IC50 for ovine COX-1 to IC50 for human recombinant COX-2. The procedure, abridged:
as §1

Series [18] relates to RAW264.7. Put plainly: Potency index, ratio of celecoxib IC50 to test compound IC50 for inhibition of LPS-induced IL-6 production in mouse RAW264.7 cells preincubated for 2 hrs followed by LPS stimulation and measured after 20 hrs by ELISA. The series is classed as functional. As to conditions: time 22 hrs.
Series [19] deals with RAW264.7. Briefly: Potency index, ratio of celecoxib IC50 to test compound IC50 for antioxidant activity in mouse RAW264.7 cells assessed as inhibition of LPS-induced intracellular ROS production preincubated for 2 hrs followed by LPS stimulation and measured after 20 hrs by DCFH-DA staining based fluorescence analysis. The series is classed as functional. As to conditions: time 22 hrs.

In series [20] the test system is RAW264.7. Put plainly: Inhibition of LPS-induced TNFalpha production in mouse RAW264.7 cells preincubated for 2 hrs followed by LPS stimulation and measured after 20 hrs by ELISA. In kind it is functional, cell-based.
Series [21] has as its target T1, Prostaglandin G/H synthase 2. Put plainly: Inhibition of human recombinant COX-2 using arachidonic acid as substrate preincubated with enzyme for 5 mins followed by substrate addition by colorimetric analysis.
Series [22] can be described thus: Inhibition of soybean 15-LOX using arachidonic acid or linolenic acid as substrate in presence of hydrogen peroxide incubated for 5 mins by colorimetric analysis. On the set-up: species or system Glycine max.

As to `O=C1N/C(=N\c2nnc(-c3ccc(O)cc3)s2)S/C1=C\c1ccccc1`, the IC50 in series [1] was 5.74 µM; in series [2] it was 0.085 µM; in [3] it was 4.66 µM.

As to `COc1ccc(-c2cc(-c3nnc(SC/C(=N/O)c4ccccc4)n3-c3ccccc3)c3ccccc3n2)cc1`, the figures for the IC50 in [4] and in series [5] were 0.48 µM and 1.6 µM, respectively.

As to `COc1ccc(-c2nn(-c3ccc(Cl)cc3)cc2/C=C/c2cc(C(=O)N3CCOCC3)c3cc(Cl)ccc3n2)cc1`, the IC50 in [6] worked out at 0.1 µM; in series [7] it was 1.87 µM; in [8], 11.4 µM.

Regarding `O=c1c(Cc2ccccc2)n[nH]c(=S)n1/N=C/c1cc2cc(OCc3ccccc3)ccc2nc1O`, the IC50 with RAW264.7 [9] came out at 1.02 µM; in the series on RAW264.7 [12] it was 0.17 µM; in the series on RAW264.7 [14], 7.7 µM; in [16] it was 12.5 µM; in the series on RAW264.7 [20], 19.2 µM; in series [21], 0.047 µM. For the same compound, the IC50 in [22] was found to be 1.81 µM. The “Ratio IC50” value in the series with RAW264.7 [10] came out at 43; in [11], 17.9; in the series on RAW264.7 [15] it was 1.7; in [17], 266; in the series with RAW264.7 [18] it was 1.5; in the series with RAW264.7 [19], 11. Moreover, the Activity result in the series with RAW264.7 [13] was “Non-Toxic”.

`COc1ccc(/C=C\C(=O)c2cc(-n3cc(CN4C(=O)C(=O)c5ccccc54)nn3)ccc2O)cc1`: the concentration for half-maximal inhibition (IC50) is 1.95 µM in [1], 0.037 µM in [2] and 13.3 µM in [3].

A word on the IC50: it is the point on the concentration scale where inhibition reaches its midpoint.
